Our source for the MIC and Ratio values is ChEMBL document CHEMBL2040749, “Novel polycyclic 'cage'-1,2-diamines as potential anti-tuberculosis agents” (2012).

Holding throughout (assay type): functional
The subject of assay [1] is Mycobacterium tuberculosis. The assay is described as follows: Antitubercular activity against multi-drug resistant Mycobacterium tuberculosis after 21 days by BACTEC MGIT 960 method. The conditions noted are these: 504 h. In short, it runs like this:
(§1)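 Compounds dissolved in 100% methanol (10 mg/mL stock), sonicated, filter-sterilised, diluted in sterile water; twofold serial dilutions, working range 8 to 0.125 µg/mL. Strains grown in Middlebrook 7H9 + OADC at 37 °C; inoculum adjusted to McFarland 1, diluted tenfold to 10^5 CFU/mL into MGIT tubes. Drug-free control received a 1:100 inoculum. MIC is the lowest dilution negative when the control turns positive. Triplicate.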

Assay [2] concerns Mycobacterium tuberculosis. The assay is described as follows: Antitubercular activity against extensively drug-resistant Mycobacterium tuberculosis after 21 days by BACTEC MGIT 960 method. The conditions noted are these: 504 h. A digest of the protocol:
as §1

Assay [3] deals with Mycobacterium tuberculosis. The assay is described as follows: Ratio of SQ109 MIC to compound MIC for extensively drug-resistant Mycobacterium tuberculosis.
The test system of assay [4] is Mycobacterium tuberculosis. Briefly: Ratio of SQ109 MIC to compound MIC for multi-drug resistant Mycobacterium tuberculosis.

For `CC(C)=CCC/C(C)=C/CNCCNC1C2CC3CC(C2)CC1C3.Cl.Cl` (stereo not drawn), the MIC in assay [1] is 2 µg/mL; in assay [2] it was 4 µg/mL.
On to `CC(C)=CCC/C(C)=C/CNC(=O)CN1[C@H]2C3C4CC5C6C4C2C6[C@@]1(O)C53` (mixture of isomers), for which the minimum inhibitory concentration (MIC) in assay [1] was 4 µg/mL; in assay [2], 8 µg/mL.
For the molecule `CC(C)=CCC/C(C)=C/CNCC(=O)N[C@]12O[C@H]3C4C5CC(C6C5C3C61)C42` (mixture of isomers), the minimal inhibitory concentration (MIC) was found to be 4 µg/mL in assay [1] and 8 µg/mL in assay [2].
For `CC(C)=CCC/C(C)=C/CNCCN[C@@H]1C2C3CC4C5C3CC2C5C41.Cl.Cl` (mixture of isomers), in that order: 4 µg/mL and 8 µg/mL.
In the same order, the values of `CC(C)=CCC/C(C)=C/CNCCN[C@]12O[C@H]3C4C5CC(C6C5C3C61)C42.Cl.Cl` (mixture of isomers) are 2 µg/mL and 4 µg/mL.
In the same order, the values of `CC(C)=CCC/C(C)=C/CNCCN[C@@H]1C2C3CC4C5C3C1C5[C@@H](O)C42.Cl.Cl` (mixture of isomers) are 2 µg/mL and 4 µg/mL.
With `CC(C)=CCC/C(C)=C/CNCCN1[C@H]2C3C4CC5C6C4C2C6[C@@]1(O)C53.Cl.Cl` (mixture of isomers), the MIC in assay [1] is 2 µg/mL; in assay [2] it was 4 µg/mL.
`CC(C)=CCC/C(C)=C/CNCCNC1C2C3CC4C5CC(C42)C1C53.Cl.Cl` (racemic): the Ratio in assay [3] and in assay [4] was 2 in each case. In addition, the MIC in assay [1] was 1 µg/mL; in assay [2], 2 µg/mL.
